Active and inactive are the calls of the source. The calls are words filed in the database; no cut-off is given here.
Key:
MCF7 [1] = test: Decrease in hTERT mRNA level in human MCF7 cells at 50 uM after 12 hrs by TLDA; type: functional, cell-based
How it was run: (§1)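 SKBR3 and MCF7 cells seeded at 2 × 10⁵ per well, treated 12 h with 50 µM compound (DMSO stock); total RNA extracted, cDNA made with random hexamers, gene expression profiled by TaqMan low-density arrays (qPCR, duplicate per gene). Normalised to RPLP0; fold change versus DMSO vehicle-treated cells, calculated as 2^-ΔΔCT.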

[2] = Cytotoxicity in human multiple myeloma cells assessed as early apoptotic cells at 50 uM after 24 hrs by annexin V/propidium iodide staining based flow cytometry (reference value: 0.1%); type: functional, Multiple myeloma cell
SK-BR-3 [3] = test: Increase in CDKN1C mRNA level in human SKBR3 cells at 50 uM after 12 hrs by TLDA; type: functional, cell-based; how it was run: as §1
Jurkat [4] = test: Cytotoxicity against human Jurkat cells after 72 hrs by colorimetric assay; type: functional, cell-based; conditions: Homo sapiens, Jurkat, 72 h; read-out: IC50
Jurkat [5] = test: Cytotoxicity in human Jurkat cells overexpressing Bcl2 assessed as cell death at 50 uM after 72 hrs by propidium iodide-staining based flow cytometry; type: functional
How it was run: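 Jurkat T cells stably overexpressing Bcl-2, plus vector controls, in RPMI-1640 with 10% FBS. Seeded at 4×10⁴ per well and treated for 72 h with 40 µM etoposide, 2 µM doxorubicin or 50 µM compound. Dead cells counted by propidium iodide staining and flow cytometry; means of triplicates with SD.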

[6] = Cytotoxicity in human B-CLL assessed as late apoptotic/necrotic cells at 100 uM after 24 hrs by annexin V/propidium iodide staining based flow cytometry (reference value: 10 to 14.7%); type: functional
MCF7 [7] = test: Decrease in ID1 mRNA level in human MCF7 cells at 50 uM after 12 hrs by TLDA; type: functional, cell-based
How it was run: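 SKBR3 or MCF7 cells, 2×10⁵/well, treated with 50 µM for 12 h. Total RNA was column-purified and reverse-transcribed with random hexamers, then assayed on TaqMan low-density arrays. Expression was normalised to RPLP0, with fold change versus DMSO-vehicle cells calculated as 2^-ΔΔCT. Q-PCR run in duplicate per gene.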

SK-BR-3 [8] = test: Increase in CDKN1A mRNA level in human SKBR3 cells at 50 uM after 12 hrs by TLDA; type: functional, cell-based; how it was run: as §1
SK-BR-3 [9] = test: Cell cycle arrest in human SKBR3 cells by accumulation of cells at S phase at 50 uM after 48 hrs by propidium iodide-staining based flow cytometry (reference value: 30%); type: functional
SK-BR-3 [10] = test: Cell cycle arrest in human SKBR3 cells by accumulation of cells at S phase at 100 uM after 48 hrs by propidium iodide-staining based flow cytometry (reference value: 30%); type: functional
Canavalia ensiformis = test: Inhibition of alpha-mannosidase from jack bean at 1 mM at pH 5
How it was run: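 Glycosidase panel of commercial enzymes assayed at each enzyme's optimal pH with compound at 1 mM; percentage inhibition of enzyme activity calculated.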

[11] = Inhibition of alpha-mannosidase from jack bean at pH 5; parameters: species or system Canavalia ensiformis
MDA-MB-231 = test: Cytotoxicity against human MDA-MB-231 cells after 72 hrs by colorimetric assay; type: functional, cell-based; conditions: Homo sapiens, MDA-MB-231, 72 h; read-out: IC50
How it was run: (§2)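 Cells grown in McCoy's medium (adherent lines) or RPMI-1640 (U266), each with 10% FBS, L-glutamine and antibiotics, at 37 °C in 5% CO₂. Compound dissolved as a 100 mM DMSO stock, final DMSO ≤0.4%. Cells were exposed for 72 h across a 10^-2 to 400 µM range. Viability was read by CellTiter 96 Aqueous (2–4 h incubation, absorbance 490 nm). Triplicate wells; IC50 from curve fitting.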

[12] = Cytotoxicity in human B-CLL assessed as pre-necrotic cells at 200 uM after 24 hrs by annexin V/propidium iodide staining based flow cytometry (reference value: 1.3 to 3.7%); type: functional
MCF7 [13] = test: Cytotoxicity against human MCF7 cells after 72 hrs by colorimetric assay; type: functional, cell-based; conditions: Homo sapiens, MCF7, 72 h; read-out: IC50; how it was run: as §2
SK-BR-3 [14] = test: Decrease in ID1 mRNA level in human SKBR3 cells at 50 uM after 12 hrs by TLDA; type: functional, cell-based; how it was run: as §1
SK-BR-3 [15] = test: Cell cycle arrest in human SKBR3 cells by accumulation of cells at G1 phase at 100 uM after 48 hrs by propidium iodide-staining based flow cytometry (reference value: 54%); type: functional

## OC[C@H](NC[C@H]1NC[C@H](O)[C@@H]1O)c1ccc(-c2ccc(C(F)(F)F)cc2)cc1
MCF7 [1]
  Activity: Active
[2]
  Activity: 2.3%
SK-BR-3 [3]
  Activity: Active
Jurkat [4]
  IC50: 75 µM
Jurkat [5]
  Activity: Active
[6]
  Activity: 11.1%
MCF7 [7]
  Activity: Active
SK-BR-3 [8]
  Activity: Active
SK-BR-3 [9]
  Activity: 30%
SK-BR-3 [10]
  Activity: 9%
Canavalia ensiformis
  inhibition: 98%
[11]
  IC50: 5 µM
  Ki: 2.7 µM
MDA-MB-231
  IC50: 66 µM
[12]
  Activity: 0.5%
MCF7 [13]
  IC50: 77 µM
SK-BR-3 [14]
  Activity: Active
SK-BR-3 [15]
  Activity: 48%
